Measured values reported in ChEMBL document CHEMBL1147501, “Synthesis and nicotinic acetylcholine receptor binding affinities of 2- and 3-isoxazolyl-8-azabicyclo[3.2.1]octanes” (Bioorg Med Chem Lett, 2004).

Target: not listed separately
Test: Inhibition of [3H]-cytisine binding to neuronal nicotinic acetylcholine receptor of rat brain
How it was run: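 Test compounds run as oxalate salts. Ki values are reported as mean ± SEM of three independent experiments, each performed in triplicate.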

Row | SMILES | Ki [nM]
1 | Clc1ccc([C@H]2CCC3CCC2N3)cn1 (some centres not stated) | 1.04
2 | Cc1cc(C2CC3CCC(C2)N3)on1 (stereo in doubt; 15a) | 18000
3 | Clc1ccc(C2CC3CC[C@@H]2N3)cn1 (some centres not stated) | 0.79
4 | Cc1cc(C2=CC3CCC(C2)N3C)on1 (configuration not stated) | 720
5 | Cc1cc(C2CC3CCC(C2)N3C)on1 (configuration not stated) | 194
6 | Cc1cc(C2CC3CCC(C2)N3)on1 (stereo in doubt; 15b) | 148
7 | Cc1cc(C2CC[C@H]3CCC2N3C)on1 (some centres not stated) | 1470
8 | CN1CCC[C@H]1c1ccccc1 | 8
9 | Cc1cc([C@@H]2CCC3CCC2N3)on1 (some centres not stated) | 26000
10 | Cc1cc(C2=CC3CCC(C2)N3)on1 (configuration not stated) | 320
11 | Cc1cc(C2CCC3CC[C@@H]2N3)on1 (some centres not stated) | 3

Target: Neuronal acetylcholine receptor (Rattus norvegicus) (UniProt P04757+P09483+P12389+P12390+P12392+P43144+Q9JLB5+P12391+P43143+P20420+Q05941)
Test: Percent Inhibition of [3H]cytisine binding at neuronal nicotinic acetylcholine receptor in rat brain at 100 uM
Assay type: tissue-based

Row | SMILES | inhibition [%]
12 | Cc1cc(C2CC3CCC(C2)N3C)on1 (configuration not stated) | 40
